Source: ChEMBL document CHEMBL3085653, “Synthesis and evaluation of hexahydropyrimidines and diamines as novel hepatitis C virus inhibitors” (Eur J Med Chem, 2013)
Counter-ions that a name gives are not always drawn. The source made the active and inactive calls. The calls are words filed in the database; no cut-off is given here.

Experiments:
Hepatitis C virus [1] = assay: Antiviral activity against cell culture derived HCV expressing NS5A-GFP fusion protein infected in human HuH7 cells assessed as inhibition of viral life cycle after 72 hrs by Hoechst-33342 staining-based confocal microscopy; format: functional, organism-based, Hepacivirus hominis; details: Huh-7, 72 h
[2] = Selectivity index, ratio of CC50 for human HuH7 cells to EC50 for cell culture derived HCV expressing NS5A-GFP fusion protein; design: species or system Huh-7
Procedure, shortened: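 Index is CC50 divided by EC50. Both values come from the same 10-point dose response in naïve Huh-7 cells infected with NS5A-GFP HCVcc (MOI 1), read at 72 h post-infection. EC50 taken from GFP-positive infection and CC50 from Hoechst nuclei counts, by confocal imaging. Duplicates with quadruplicate measurements.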

[3] = Cytotoxicity against human HuH7 cells; format: cell-based, Huh-7
Hepatitis C virus [4] = assay: Antiviral activity against HCV assessed as prevention of infectious virions release into cell culture supernatant by viral supernatant transfer assay; format: functional, organism-based; details: Hepacivirus hominis
[5] = Metabolic stability in liver microsomes (unknown origin) assessed as formation of N1,N3-dibenzylpropane-1,3-diamine by mass spectrum analysis; format: ADME, Microsome
Hepatitis C virus [6] = assay: Antiviral activity against HCV pseudoparticle expressing envelope protein E1 and E2 assessed as inhibition of E1/E2-mediated viral entry into human Huh7 cells treated for 1 hr prior to viral inoculation followed by compound washout 12 hrs post viral inoculation measured after 72 hrs by GFP reporter gene-based confocal microscopic analysis; format: functional, organism-based, Hepacivirus hominis; details: Huh-7
Hepatitis C virus [7] = assay: Antiviral activity against HCV expressing GFP infected in human HuH7 cells assessed as inhibition of viral RNA replication after 72 hrs by Hoechst-33342 staining-based confocal microscopy; format: functional, organism-based, Hepacivirus hominis; details: Huh-7, 72 h
Procedure, shortened: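 Huh-7 replicon cells expressing GFP seeded at 2000 cells/well and incubated overnight, then given serially diluted compounds for 72 h. Cells fixed in 2% PFA and nuclei stained with Hoechst 33342 (10 μg/mL). Automated confocal imaging used: RNA replication read as GFP expression, cytotoxicity as nucleus counts. EC50 calculated by non-linear regression.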

[8] = Chemical stability in cell culture medium assessed as formation of N1,N3-dibenzylpropane-1,3-diamine at 37 degC after 2 days by LC/MS analysis; format: physicochemical; details: 48 h
Procedure, shortened: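 Compound incubated with cells in culture medium at 37 °C for two days. Supernatant then analysed by LC/MS for the parent compound and the ring-opened diamine.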

| EC50 (Hepatitis C virus [1]) [µM] | Stability [5] | EC50 (Hepatitis C virus [6]) [µM] | EC50 (Hepatitis C virus [7]) [µM] | Stability [8] | Structure (SMILES) | Ratio CC50/EC50 [2] | CC50 [3] [µM] | Activity (Hepatitis C virus [4]) |
| --- | --- | --- | --- | --- | --- | --- | --- | --- |
| 0.88 |  |  |  |  | CN(C)c1ccc(CNCCCNCc2ccc(N(C)C)cc2)cc1 | 19 | 17 |  |
| 1.9 |  |  |  |  | COc1ccc(CN2CCCN(Cc3ccc(OC)cc3)C2c2ccc(F)cc2)cc1 | 20 | 38 | Active |
| 1.5 |  |  |  |  | COc1ccc(CN2CCCN(Cc3ccc(OC)cc3)C2c2ccncc2)cc1 | 15 | 23 | Active |
| 1.2 |  |  |  |  | CC(CNCCCNCC(C)c1ccccc1)c1ccccc1 (stereo unspecified) | 15 | 18 |  |
| > 50 |  |  |  |  | c1ccc(CNCCNCc2ccccc2)cc1 |  | > 50 |  |
| 25 |  |  |  |  | CN(C)c1ccc(C2N(Cc3ccccc3)CCCN2Cc2ccccc2)cc1 | >2 | > 50 | Active |
| 11 |  |  |  |  | COc1ccc(CN2CCCC(CNc3ccc(OC)cc3)C2)cc1 (stereo unspecified) | >4.7 | > 50 |  |
| > 50 |  |  |  |  | CC(C(=O)NCCCNC(=O)C(C)c1ccccc1)c1ccccc1 (stereo unspecified) |  | > 50 |  |
| 3.2 |  |  |  |  | COc1ccc(CN2CCCN(Cc3ccc(OC)cc3)C2c2cccc(C(F)(F)F)c2)cc1 | 13 | 43 | Active |
| > 50 |  |  |  |  | NCCCCNCCCN [SPERMIDINE TRIHYDROCHLORIDE] |  | > 50 |  |
| > 50 |  |  |  |  | NCCCCN [PUTRESCINE DIHYDROCHLORIDE] |  | > 50 |  |
| 1.3 |  |  |  |  | COc1ccc(CN2CCCN(Cc3ccc(OC)cc3)C2c2ccc(N(C)C)cc2)cc1 | 22 | 28 | Active |
| > 50 |  |  |  |  | O=C(NCCCNC(=O)c1ccccc1)c1ccccc1 |  | > 50 |  |
| 4.7 |  |  |  |  | COc1cccc(CN2CCCN(Cc3ccccc3F)C2c2ccncc2)c1 (stereo unspecified) | >11 | > 50 | Active |
| 2.7 |  |  |  |  | COc1cccc(CN2CCCN(Cc3ccccc3F)C2c2ccc(C(F)(F)F)cc2)c1 (stereo unspecified) | 8.5 | 23 | Active |
| 1.3 |  |  |  |  | CN(C)c1ccc(CN2CCCN(Cc3ccc(N(C)C)cc3)C2c2ccc(F)cc2)cc1 | 12 | 15 | Active |
| 3.7 |  |  |  |  | CC1N(Cc2ccccc2)CCCN1Cc1ccccc1 | >14 | > 50 | Active |
| 1.1 |  |  |  |  | COc1ccc(CNCC2CCCN(Cc3ccc(OC)cc3)C2)cc1 (stereo unspecified) | 31 | 34.5 |  |
| 11 |  |  |  |  | Fc1ccccc1CN1CCCN(Cc2ccccc2Cl)C1c1cccc(C(F)(F)F)c1 (stereo unspecified) | >4.5 | > 50 | Active |
| 6.5 |  |  |  |  | FC(F)(F)c1cccc(C2N(Cc3ccccc3)CCCN2Cc2ccccc2)c1 | >7.7 | > 50 | Active |
| > 50 |  |  |  |  | CC1N(Cc2ccccc2)CCN1Cc1ccccc1 |  | > 50 |  |

| EC50 (Hepatitis C virus [1]) [µM] | Stability [5] | EC50 (Hepatitis C virus [6]) [µM] | EC50 (Hepatitis C virus [7]) [µM] | Stability [8] | Structure (SMILES) | Ratio CC50/EC50 [2] | CC50 [3] [µM] | Activity (Hepatitis C virus [4]) |
| --- | --- | --- | --- | --- | --- | --- | --- | --- |
| > 50 |  |  |  |  | O=C1N(Cc2ccccc2)CCCN1Cc1ccccc1 |  | > 50 | Active |
| 1.7 |  |  |  |  | c1ccc(CNCCOCCNCc2ccccc2)cc1 | 16 | 28 |  |
| 4.6 |  |  |  |  | c1ccc(CNCCCNCc2ccccc2)cc1 | 5.9 | 27 |  |
| 1.5 |  |  |  |  | COc1ccc(CNCCCNCc2ccc(OC)cc2)cc1 | 22 | 33 |  |
| 0.32 |  |  |  |  | CN(C)c1ccc(CNCCCCNCc2ccc(N(C)C)cc2)cc1 | 34 | 11 |  |
| 1.5 |  |  |  |  | COc1ccc(CN2CCCN(Cc3ccc(OC)cc3)C2c2ccc(C#N)cc2)cc1 | 13 | 20 | Active |
| > 50 |  |  |  |  | c1ccc(CN2CCN(Cc3ccccc3)C2c2ccncc2)cc1 |  | > 50 |  |
| > 50 |  |  |  |  | Cc1ccc(C2N(Cc3ccccc3)CCCN2Cc2ccccc2)o1 |  | > 50 | Active |
| 1.6 |  |  |  |  | COc1ccc(CN2CCCN(Cc3ccc(OC)cc3)C2c2ccc(C(F)(F)F)cc2)cc1 | 21 | 34 | Active |
| 1.9 |  |  |  |  | COc1ccc(CN2CCCN(Cc3ccc(OC)cc3)C2c2ccc(C#N)c(F)c2)cc1 | 15 | 29 | Active |
| 0.83 |  |  |  |  | CN(C)c1ccc(CN2CCCN(Cc3ccc(N(C)C)cc3)C2c2ccncc2)cc1 | 17 | 14 | Active |
| > 50 |  |  |  |  | CC(=O)N(CCCCN(Cc1ccccc1)C(C)=O)Cc1ccccc1 |  | > 50 |  |
| > 50 |  |  |  |  | c1ccc(CN2CCCN(Cc3ccccc3)C2)cc1 |  | > 50 | Active |
| > 50 |  |  |  |  | c1ccc(NCCCCNc2ccccc2)cc1 |  | > 50 |  |
| > 50 |  |  |  |  | NCCCNCCCCNCCCN [SPERMINE] |  | > 50 |  |
| > 50 |  |  |  |  | CN(C)c1ccc(C2N(Cc3ccccc3)CCN2Cc2ccccc2)cc1 |  | > 50 |  |
| 1.1 |  |  |  |  | c1ccc(CCNCCCNCCc2ccccc2)cc1 | 11 | 12 |  |
| 1.5 |  |  |  |  | CN(C)c1ccc(CN2CCCN(Cc3ccc(N(C)C)cc3)C2c2ccc(C(F)(F)F)cc2)cc1 | 15 | 23 | Active |
| 0.38 |  |  |  |  | COc1ccc(CNCCCCNCc2ccc(OC)cc2)cc1 | 84 | 32 |  |
| 0.61 |  |  |  |  | c1ccc(CNCCCCCNCc2ccccc2)cc1 | 48 | 29 |  |
| 4.3 | Unstable | 4 | > 50 | Unstable | c1ccc(CN2CCCN(Cc3ccccc3)C2c2ccncc2)cc1 | >12 | > 50 | Active |
